Results as given in ChEMBL document CHEMBL1155356, “Design, synthesis, and structure-activity relationship of novel orally efficacious pyrazole/sulfonamide based dihydroquinoline gamma-secretase inhibitors” (Bioorg Med Chem Lett, 2009).
Values after ≈ are worked out from the molar mass of the structure shown.

Assays:
Gamma-secretase = test: Inhibition of Gamma-secretase in human IMR-32 cells after 2 hrs by ELISA assay; format: cell-based
Procedure, shortened: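 γ-Secretase came from IMR-32 cell membranes, and compound was first diluted in DMSO. Reaction at 37 °C was started with MBPC-125 Swedish substrate, run for 2 h, then stopped with SDS. Cleaved substrate was measured by Aβ40-specific ELISA. Values are means of three experiments.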

[1] = (§1) Oxidative metabolic stability in human liver microsomes at 1 uM after 30 mins in presence of 1 mM NADPH; format: ADME, Microsome; details: liver microsomes, read-out: Stability
Procedure, shortened: (§2)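 Oxidative stability: compound at 1 µM incubated 30 min at 37 °C in phosphate buffer with liver microsomes (0.5 mg/ml protein) plus 1 mM NADPH. Percent parent remaining reported. Human or mouse microsomes per line.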

[2] = Oxidative metabolic stability in mouse liver microsomes at 1 uM after 30 mins in presence of 1 mM NADPH; format: ADME, Microsome; details: for remaining at 0.5 h, 1 µM: liver microsomes, read-out: Stability; for Stability: microsomes, 0.5 h, 1 µM; procedure, shortened: as §2
Mus musculus = test: Reduction of cortical abeta40 level in FVB mouse at 3 mg/kg, po after 3 hrs; format: functional; set-up: scale not given: the % may be the effect or the level left
[3] = Apparent permeability from apical to basolateral side in MDCK2 cells at 5 uM after 120 mins; format: ADME, cell-based, Canis lupus familiaris, MDCK-II; details: dog, MDCK
Procedure, shortened: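 Compound at 5 µM in mHBSS pH 7.4 applied to MDCK II cell monolayers for 120 min at 37 °C. Apical and basolateral chambers sampled and analysed by LC/MS/MS.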

[4] = Metabolic stability in mouse liver microsomes at 2 uM after 30 mins in presence of 1 mM UDPGA; format: ADME, Microsome; details: read-out: Stability
Procedure, shortened: (§3)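 Glucuronidation stability: 2 µM compound incubated 30 min at 37 °C in phosphate buffer with liver microsomes (0.5 mg protein), 1 mM UDPGA, 100 mM MgCl2 and 25 µg/mL alamethicin. Read-out is percent parent compound remaining. Human or mouse microsomes per line.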

[5] = Metabolic stability in human liver microsomes at 2 uM after 30 mins in presence of 1 mM UDPGA; format: ADME, Microsome; details: read-out: Stability; procedure, shortened: as §3
[6] = Solubility in HBSS buffer at 20 mM at pH 7.4 after 1 hr; format: physicochemical
Procedure, shortened: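 20 mM DMSO stocks serially diluted in DMSO, then diluted 1:200 into HBSS pH 7.4. After 1 h incubation, plates read on a solubility scanner.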

Liver microsomes = test: as §1; format: ADME, Microsome; details: microsomes, 0.5 h, 1 µM; procedure, shortened: as §2

| IC50 (Gamma-secretase) [nM] | remaining at 0.5 h, 1 µM [1] [%] | remaining at 0.5 h, 1 µM [2] [%] | Compound | also measured |
| --- | --- | --- | --- | --- |
| 27 | 0 | 2 | O=S(=O)(c1ccc(Cl)cc1)N1Cc2c[nH]nc2-c2ccccc21 | – |
| 0.67 | 95 | 83 | O=S(=O)(c1ccc(C(F)(F)F)cn1)N1c2ccc(F)cc2-c2n[nH]cc2[C@H]1C1CC1 | Activity (Mus musculus): 43%; Papp A→B at 2 h, 5 µM [3]: 24.9 ×10⁻⁶ cm/s; remaining at 0.5 h, 2 µM [4]: 89%; remaining at 0.5 h, 2 µM [5]: 97%; solubility at 1 h [6]: 95 µM (≈ 41.6 µg/mL) |
| 0.58 | 29 | 17 | O=S(=O)(c1ccc(C(F)(F)F)cc1)N1c2cc(N3CCOCC3)ccc2-c2n[nH]cc2C1C1CC1 (racemic) | – |
| 0.76 | 68 | 56 | O=S(=O)(c1ccc(OC(F)F)cc1)N1c2ccc(F)cc2-c2n[nH]cc2C1C1CC1 (racemic) | – |
| 2.9 | 1 | 5 | O=S(=O)(c1cccs1)N1c2cc(F)c(F)cc2-c2n[nH]cc2C1C1CC1 (racemic) | – |
| 2.1 | 44 | 25 | O=S(=O)(c1ccc(C(F)(F)F)cc1)N1c2cccnc2-c2n[nH]cc2C1C1CC1 (racemic) | – |
| 290 | 73 | 46 | CC1c2c[nH]nc2-c2ccccc2N1S(=O)(=O)c1ccccn1 (racemic) | – |
| 0.28 | 1 | 2 | CC(C)C1c2c[nH]nc2-c2ccccc2N1S(=O)(=O)c1ccc(Cl)cc1 (racemic) | – |
| 1.1 | 59 | 53 | O=S(=O)(c1ccc(C(F)(F)F)cc1)N1c2ncccc2-c2n[nH]cc2C1C1CC1 (racemic) | – |
| 85 | 53 | 35 | Nc1ccc(S(=O)(=O)N2c3cc(F)c(F)cc3-c3n[nH]cc3C2C2CC2)cc1 (racemic) | – |
| 0.26 | 32 | 13 | O=C1OCCN1c1ccc2c(c1)N(S(=O)(=O)c1ccc(C(F)(F)F)cc1)C(C1CC1)c1c[nH]nc1-2 (racemic) | – |
| 0.21 | 13 | 10 | O=S(=O)(c1ccc(Cl)cc1)N1c2ccccc2-c2n[nH]cc2C1C(F)(F)F (racemic) | – |
| 1.6 | 13 | 23 | CC1c2c[nH]nc2-c2cc(F)ccc2N1S(=O)(=O)c1ccc(Cl)cc1 (racemic) | – |
| 1.4 | 3 | 11 | CC1c2c[nH]nc2-c2c(F)cccc2N1S(=O)(=O)c1ccc(Cl)cc1 (racemic) | – |
| 0.44 | 87 | 85 | O=S(=O)(c1ccc(C(F)(F)F)cc1)N1c2cc(Cl)ccc2-c2n[nH]cc2C1C1CC1 (racemic) | – |
| 3.2 | 3 | 2 | COc1ccc(S(=O)(=O)N2c3ccccc3-c3n[nH]cc3C2C2CC2)cc1 (racemic) | – |
| 0.74 | 9 | 11 | N#Cc1ccc(S(=O)(=O)N2c3ccccc3-c3n[nH]cc3C2C2CC2)cc1 (racemic) | – |
| 2.6 | 6 | 3 | CC1c2c[nH]nc2-c2ccncc2N1S(=O)(=O)c1ccc(Cl)cc1 (racemic) | – |
| 1.2 | 3 | 16 | CC1c2c[nH]nc2-c2ccccc2N1S(=O)(=O)c1ccc(Cl)cc1 (racemic) | – |
| 0.36 | 2 | 7 | CCC1c2cn[nH]c2-c2ccccc2N1S(=O)(=O)c1ccc(Cl)cc1 (racemic) | – |
| 0.2 | 27 | 3 | O=S(=O)(c1ccc(C(F)(F)F)cc1)N1c2cc(-c3cncnc3)ccc2-c2n[nH]cc2C1C1CC1 (racemic) | – |
| 2.4 | 87 | 88 | O=S(=O)(c1ccc(C(F)(F)F)cc1)N1c2c[n+]([O-])ccc2-c2n[nH]cc2C1C1CC1 (racemic) | – |
| 2.1 | 6 | 23 | CC1c2c[nH]nc2-c2ccc(F)cc2N1S(=O)(=O)c1ccc(Cl)cc1 (racemic) | – |

| IC50 (Gamma-secretase) [nM] | remaining at 0.5 h, 1 µM [1] [%] | remaining at 0.5 h, 1 µM [2] [%] | Compound | also measured |
| --- | --- | --- | --- | --- |
| 0.17 | 80 | 77 | N#Cc1ccc2c(c1)N(S(=O)(=O)c1ccc(C(F)(F)F)cc1)C(C1CC1)c1c[nH]nc1-2 (racemic) | – |
| 1.5 | 0 | 1 | CC1c2c[nH]nc2-c2ccc(OCc3ccccc3)cc2N1S(=O)(=O)c1ccc(Cl)cc1 (racemic) | – |
| 24 | 31 | 8 | Cc1nc2c(s1)N(S(=O)(=O)c1ccc(C(F)(F)F)cc1)C(C1CC1)c1c[nH]nc1-2 (racemic) | – |
| 27 | 74 | 56 | CC1c2c[nH]nc2-n2ccnc2N1S(=O)(=O)c1ccc(Cl)cc1 (racemic) | – |
| 140 | – | 3 | CC1c2cn[nH]c2-c2ccccc2N1S(=O)(=O)c1cccnc1 (racemic) | – |
| 5500 | 76 | 65 | CC1c2c[nH]nc2-c2cc(F)ccc2N1S(=O)(=O)c1cn(C)cn1 (racemic) | – |
| 40 | – | – | O=[N+]([O-])c1ccc(S(=O)(=O)N2c3cc(F)c(F)cc3-c3n[nH]cc3C2C2CC2)cc1 (racemic) | Stability (Liver microsomes): Not Active; Stability [2]: Not Active |
| 0.42 | 8 | 11 | O=S(=O)(c1ccc(F)cc1)N1c2ccccc2-c2n[nH]cc2C1C1CC1 (racemic) | – |
| 0.24 | 59 | 55 | O=S(=O)(c1ccc(C(F)(F)F)cc1)N1c2cc(-n3ccnc3)ccc2-c2n[nH]cc2C1C1CC1 (racemic) | – |
| 0.65 | 50 | 27 | CC1c2cn[nH]c2-c2ccc(O)cc2N1S(=O)(=O)c1ccc(Cl)cc1 (racemic) | – |
| 4.5 | 3 | 18 | CC1c2c[nH]nc2-c2cc(Cl)sc2N1S(=O)(=O)c1ccc(C(F)(F)F)cc1 (racemic) | – |
| 0.17 | 4 | 15 | O=S(=O)(c1ccc(Cl)cc1)N1c2ccccc2-c2n[nH]cc2C1C1CC1 (racemic) | – |
| 0.37 | 60 | 55 | O=S(=O)(c1ccc(OC(F)(F)F)cc1)N1c2ccc(F)cc2-c2n[nH]cc2C1C1CC1 (racemic) | – |
| 0.52 | 4 | 9 | O=S(=O)(c1ccc(Cl)s1)N1c2cc(F)c(F)cc2-c2n[nH]cc2C1C1CC1 (racemic) | – |
| 2 | 1 | 1 | COc1ccc2c(c1)N(S(=O)(=O)c1ccc(Cl)cc1)C(C)c1c[nH]nc1-2 (racemic) | – |
| 0.26 | – | – | COC(=O)c1ccc2c(c1)N(S(=O)(=O)c1ccc(C(F)(F)F)cc1)C(C1CC1)c1c[nH]nc1-2 (racemic) | Stability (Liver microsomes): Not Active; Stability [2]: Not Active |
| 1.3 | 62 | 49 | O=S(=O)(c1ccc(Cl)cn1)N1c2ccc(F)cc2-c2n[nH]cc2C1C1CC1 (racemic) | – |
| 0.31 | 45 | 49 | O=S(=O)(c1ccc(C(F)(F)F)cc1)N1c2ccccc2-c2n[nH]cc2C1C1CC1 (racemic) | – |
| 0.41 | 60 | 32 | O=S(=O)(c1ccc(C(F)(F)F)cc1)N1c2cc(-c3cscn3)ccc2-c2n[nH]cc2C1C1CC1 (racemic) | – |
| 4.2 | – | – | O=S(=O)(c1ccccc1)N1c2ccccc2-c2n[nH]cc2C1C1CC1 (single isomer, unassigned; enantiomer 1) | Stability (Liver microsomes): Not Active; Stability [2]: Not Active |
| 0.46 | 23 | 4 | O=S(=O)(c1ncc(Cl)s1)N1c2cc(F)c(F)cc2-c2n[nH]cc2C1C1CC1 (single isomer, unassigned; enantiomer 2) | – |
| 0.26 | 80 | 78 | O=S(=O)(c1ccc(C(F)(F)F)cc1)N1c2cc(I)ccc2-c2n[nH]cc2C1C1CC1 (single isomer, unassigned; enantiomer 3) | – |

| Compound | IC50 (Gamma-secretase) [nM] | remaining at 0.5 h, 1 µM [1] [%] | remaining at 0.5 h, 1 µM [2] [%] | also measured |
| --- | --- | --- | --- | --- |
| CC1c2c[nH]nc2-c2ccc(OC(=O)N(C)C)cc2N1S(=O)(=O)c1ccc(Cl)cc1 (racemic) | 0.93 | 0 | 0 | – |
